According to ChEMBL document CHEMBL3085758, “A stereoselective approach to peptidomimetic BACE1 inhibitors” (Eur J Med Chem, 2013):

How the values were obtained:
[1] = biological target: T1, Beta-secretase 1 (Homo sapiens, UniProt P56817); experiment: Inhibition of human recombinant BACE1 using [acetyl-C(W8044Eu)-EVNLDAEFK-QSY7] as substrate by TR-FRET assay
How it was run: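 Enzyme (6 nM) incubated with 200 nM europium-labelled TR-FRET substrate in 50 mM NaOAc, 0.005% Triton X-100, pH 4.5; inhibitors in 3.3% DMSO. Time-resolved fluorescence read at excitation 330 nm, emission 615 nm; IC50 from concentration-response curves, mean of at least 3 experiments.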

[2] = biological target: T1, Beta-secretase 1; experiment: Inhibition of BACE1 in human SH-SY5Y cells expressing APP NFEV and wild-type alpha cleavage site assessed as generation of EV40/EV42 by electrochemiluminescence assay; format: cell-based
How it was run: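 SHSY5Y cells expressing APP NFEV with wild-type alpha-cleavage site. Compounds started at […], then 3-fold dilutions (10 points). IC50 determined against generation of sAPPb NF and EV40 and EV42 peptides. Run at Merck RL.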

[3] = biological target: T1, Beta-secretase 1; experiment: Inhibition of BACE1 in HEK293 cells expressing APP NFEV and APP K612V mutant assessed as generation of EV40/EV42 by electrochemiluminescence assay; format: cell-based
How it was run: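 HEK293 cells carrying a proprietary APP construct with modified BACE cleavage sequence (NFEV) and K612V alpha-site mutation. Compounds started at […], then 3-fold dilutions (10 points). IC50 determined against generation of sAPPb NF and EV40 and EV42 peptides. Run at Merck RL.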

[4] = biological target: T1, Beta-secretase 1; experiment: Selectivity ratio of IC50 for BACE1 in human SH-SY5Y cells to IC50 for BACE1 in HEK293 cells; format: cell-based

T1 sequence (P56817 whole entry): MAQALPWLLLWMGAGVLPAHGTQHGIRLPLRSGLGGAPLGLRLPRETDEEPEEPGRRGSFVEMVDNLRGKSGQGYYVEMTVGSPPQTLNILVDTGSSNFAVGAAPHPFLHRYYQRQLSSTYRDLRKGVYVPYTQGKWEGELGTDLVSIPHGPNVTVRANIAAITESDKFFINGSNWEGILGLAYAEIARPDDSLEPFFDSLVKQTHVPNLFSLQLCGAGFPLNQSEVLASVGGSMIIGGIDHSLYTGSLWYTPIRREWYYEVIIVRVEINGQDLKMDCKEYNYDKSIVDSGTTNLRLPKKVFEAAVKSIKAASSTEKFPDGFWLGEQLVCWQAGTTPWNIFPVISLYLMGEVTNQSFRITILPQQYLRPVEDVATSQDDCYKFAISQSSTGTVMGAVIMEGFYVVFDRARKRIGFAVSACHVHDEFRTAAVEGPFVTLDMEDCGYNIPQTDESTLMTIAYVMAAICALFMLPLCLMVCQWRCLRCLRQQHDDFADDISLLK

Row | Compound | IC50 ([1]; read-out: IC50) | other results
1 | CC(C)(C)OC(=O)N1CCN(c2cccc(C=O)c2NC(=O)[C@@H](NC(=O)OCc2ccccc2)c2ccccc2)CC1 | 14.3 µM | –
2 | O=C(N[C@H](C(=O)Nc1cccc([C@@H](O)CN[C@H](CO)Cc2ccccc2)c1)c1ccccc1)OCc1ccccc1 | 7.5 µM | –
3 | CC(C)(C)OC(=O)N(Cc1ccccc1)C[C@H](O)c1ccc(C(=O)c2ccccc2)c(NC(=O)[C@H](NC(=O)OCc2ccccc2)c2ccccc2)c1 | 18.1 µM | –
4 | O=C1Nc2c(N3CCNCC3)ccc(-c3ccccc3)c2C=N[C@H]1c1ccccc1 | – | IC50 [1]: Not Active
5 | CC(C)(C)OC(=O)N1CCN(c2ccc(-c3ccccc3)c3c2NC(=O)[C@H](c2ccccc2)N=C3)CC1 | 12.8 µM | –
6 | CC(C)(C)OC(=O)N(Cc1ccccc1)C[C@H](O)c1cccc(NC(=O)c2cccc3ccccc23)c1 | 4.9 µM | IC50 [2]: 11 µM; IC50 [3]: > 7 µM
7 | CC(C)(C)OC(=O)N(C[C@H](O)c1cccc(NC(=O)[C@@H](NC(=O)OCc2ccccc2)c2ccccc2)c1)[C@H](CO)c1ccccc1 | 9.2 µM | –
8 | CC(C)(C)OC(=O)N1CCN(c2ccc(-c3ccccc3)c3c2NC(=O)[C@H](c2ccccc2)NC3)CC1 | – | IC50 [1]: Not Active
9 | CC(C)(C)OC(=O)N1CCN(c2ccc(-c3ccccc3)c(C=O)c2NC(=O)[C@@H](NC(=O)OCC2c3ccccc3-c3ccccc32)c2ccccc2)CC1 | 14.8 µM | –
10 | CC(C)(C)OC(=O)N1CCN(c2cccc3c2NC(=O)[C@H](c2ccccc2)N=C3)CC1 | – | IC50 [1]: Not Active
11 | CC(C)(C)OC(=O)N(Cc1ccccc1)C[C@@H](O)c1cccc(NC(=O)[C@@H](NC(=O)OCc2ccccc2)c2ccccc2)c1 | 5.2 µM | –
12 | CC(C)(C)OC(=O)N(C[C@H](O)c1cccc(NC(=O)[C@@H](NC(=O)OCc2ccccc2)c2ccccc2)c1)[C@H](CO)Cc1ccccc1 | 6.4 µM | –
13 | CC(C)(C)OC(=O)N(Cc1ccccc1)C[C@@H](O)c1cccc(NC(=O)[C@H](NC(=O)OCc2ccccc2)c2ccccc2)c1 | 4.7 µM | Ratio IC50 [4]: 10; IC50 [2]: > 100 µM; IC50 [3]: > 10 µM
14 | CC(C)(C)OC(=O)N(Cc1ccccc1)C[C@H](O)c1ccc(C(=O)c2ccccc2)c(NC(=O)[C@@H](NC(=O)OCc2ccccc2)c2ccccc2)c1 | 14.9 µM | –
